# Results as given in PMC4338581 (Bioorganic & medicinal chemistry letters, 2014).
# Where two headings read alike, the source gives them in different places. Marks after values point to notes of the source that are not given here.
# How the values were obtained:
# HT-1080 xenografts = details: ref [19], cited from earlier work
# MMP-7 = details: ref [37]; cited from earlier work
# albumin = details: ref [26]; cited from earlier work
# MMP-2 [1] = target: T1, MMP-2 (Homo sapiens, UniProt P08253); details: ref [23]; cited from earlier work
# T1 sequence (P08253 110-660): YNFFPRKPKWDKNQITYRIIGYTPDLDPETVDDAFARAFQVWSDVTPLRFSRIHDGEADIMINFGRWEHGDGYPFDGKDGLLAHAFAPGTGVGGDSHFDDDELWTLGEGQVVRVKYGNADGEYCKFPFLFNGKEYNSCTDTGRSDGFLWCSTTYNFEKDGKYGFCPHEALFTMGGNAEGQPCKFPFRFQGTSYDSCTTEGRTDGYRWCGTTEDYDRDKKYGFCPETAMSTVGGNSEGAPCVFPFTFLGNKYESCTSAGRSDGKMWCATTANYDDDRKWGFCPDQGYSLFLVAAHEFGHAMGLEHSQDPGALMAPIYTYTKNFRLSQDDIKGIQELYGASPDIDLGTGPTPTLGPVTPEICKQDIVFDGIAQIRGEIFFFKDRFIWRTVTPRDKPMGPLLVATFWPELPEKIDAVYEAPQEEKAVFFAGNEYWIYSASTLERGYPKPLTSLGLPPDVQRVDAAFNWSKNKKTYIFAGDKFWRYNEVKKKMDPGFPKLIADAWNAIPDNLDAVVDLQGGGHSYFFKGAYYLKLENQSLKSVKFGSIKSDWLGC
# MMP-9 [2] = target: T2, MMP-9 (Homo sapiens, UniProt P14780); details: ref [23]; cited from earlier work
# [3] = ref [23]; cited from earlier work
# [4] = test system: gelatinases (MMP-2 and MMP-9) versus other MMP family members; details: ref [23], [24]; cited from earlier work
# MMP-2 [5] = target: T1, MMP-2; experiment: Enzyme kinetics; format: biochemical; details: λexcitation = 780 nm, λemission = 810 nm; for kcat: Michaelis-Menten; for Km: ± standard error of the mean
# MMP-9 [6] = target: T2, MMP-9; experiment: Enzyme kinetics; format: biochemical; details: λexcitation = 780 nm, λemission = 810 nm; for kcat: Michaelis-Menten; for Km: ± standard error of the mean
# [7] = Fluorescence quenching efficiency, intact vs completely hydrolyzed; format: physicochemical; details: from variable temperature absorbance spectra and variable temperature fluorescence melting curves
# [8] = Triple-helix melting temperature; format: physicochemical; details: from fluorescence melting curves; Table 1
# [9] = Variable temperature absorbance spectra; format: physicochemical; details: room temperature, PBS
# Method in brief: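 Dye-labelled triple-helical peptide conjugates in PBS; absorbance spectra recorded across a range of temperatures. Quenching efficiency was derived from these spectra together with variable-temperature fluorescence melting curves.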
# [10] = test system: gelatinases (MMP-2 and MMP-9) versus other MMP family members; experiment: Substrate selectivity for gelatinases within the MMP family; format: biochemical; details: authors' summary statement
# [11] = test system: HT-1080 xenografted tumors (gelatinase activity); experiment: FMT imaging of mice bearing HT-1080 fibrosarcoma xenografts; details: 2 nmol i.v.
# T2 sequence (P14780 94-707): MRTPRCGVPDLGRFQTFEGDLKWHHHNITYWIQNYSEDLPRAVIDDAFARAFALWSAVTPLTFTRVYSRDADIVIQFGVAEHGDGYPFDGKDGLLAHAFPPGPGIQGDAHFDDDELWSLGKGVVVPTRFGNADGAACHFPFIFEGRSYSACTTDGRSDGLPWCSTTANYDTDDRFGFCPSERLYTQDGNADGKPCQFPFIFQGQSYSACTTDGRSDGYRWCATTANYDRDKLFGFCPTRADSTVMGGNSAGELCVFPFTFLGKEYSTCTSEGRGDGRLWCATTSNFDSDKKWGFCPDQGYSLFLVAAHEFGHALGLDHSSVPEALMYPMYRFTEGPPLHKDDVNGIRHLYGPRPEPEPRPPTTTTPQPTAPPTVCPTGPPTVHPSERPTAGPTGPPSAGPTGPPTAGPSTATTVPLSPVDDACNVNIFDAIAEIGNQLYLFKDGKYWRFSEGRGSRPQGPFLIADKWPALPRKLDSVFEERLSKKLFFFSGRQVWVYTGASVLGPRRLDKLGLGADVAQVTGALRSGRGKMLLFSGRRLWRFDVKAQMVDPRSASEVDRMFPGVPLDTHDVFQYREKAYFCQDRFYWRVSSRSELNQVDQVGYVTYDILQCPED
molecule,measurement,setting,value
PLGVR [MMPSense],visualization of HT-1080 xenografts,HT-1080 xenografts; NIR reflectance imaging,enabled the visualization of the HT-1080 xenografts
"CC1(C)SCCN(S(=O)(=O)c2ccc(Oc3ccncc3)cc2)[C@H]1C(=O)NO [Prinomastat, reference compound]",Ki,MMP-7,54 nM
same,reduction of tumor-associated fluorescence on co-administration,"HT-1080 xenografts; with MMPSense, HT-1080 xenografts",2.5 fold
CC1(C)C(/C=C/C=C/C=C/C=C2/N(CCC(=O)O)c3ccc4ccccc4c3C2(C)C)=[N+](CCC(=O)O)c2ccc3ccccc3c21.[Br-] [cypate],binding affinity to albumin,albumin,good binding affinity
(GPO)5GPK(Mca)GPPG~VVGEK(Dnp)GEN(GPO)5-NH2 [fTHP],Km,MMP-2 [1],4.4 µM
same,kcat,MMP-2 [1],0.061 s⁻¹
same,kcat/KM,MMP-2 [1],14 × 10^3 s^−1M^−1
same,Km,MMP-9 [2],8.1 µM
same,kcat,MMP-9 [2],0.044 s⁻¹
same,kcat/KM,MMP-9 [2],5.4 × 10^3 s^−1M^−1
same,TM,[3],45.0 °C
same,kcat/KM for gelatinases relative to other MMP family members,[4],more than 10 fold
(GPO)5GPKGPPG~VVGEK(cypate)GEQ(GPO)5 [cypate3-THP],kcat/KM,MMP-2 [5],6800 M⁻¹ s⁻¹
same,kcat,MMP-2 [5],0.056 s⁻¹
same,kcat/KM,MMP-2 [5]; Table 1,6.8 × 10^3 s^−1M^−1
same,Km,MMP-2 [5],8.19 µM
same,kcat/KM,MMP-9 [6],6400 M⁻¹ s⁻¹
same,kcat,MMP-9 [6],0.142 s⁻¹
same,kcat/KM,MMP-9 [6]; Table 1,6.4 × 10^3 s^−1M^−1
same,Km,MMP-9 [6],22.3 µM
same,"quenching efficiency, comparison with and without PEG spacer",[7],similar
same,TM,[8],50.5^b °C
same,additional absorption peak (aggregate),[9],710 nm
same,main absorption peak,[9],780 nm
same,aggregation,"[9]; 300 nM, up to 1.5 μM",significant intramolecular H-aggregation
same,selectivity of hydrolysis,[10],efficiently hydrolyzed selectively by MMP-2 and -9
same,average tumor to background ratio,"[11]; 4 hours post-injection, n = 3",10.2
same,clearance of fluorescence,[11]; after 24 h,slowly cleared from most tissues after 24 h
same,time of peak normalized fluorescence intensity,"[11]; post-injection, n = 3",4 h
same,fluorescence enhancement within the tumor,[11]; abstract,significant fluorescence enhancement within the tumor
same,normalized tumor fluorescence intensity,"[11]; pmol cypate/mm^3 tumor volume, 1 hour post-injection, n = 3",relatively low
(GPO)5GPKGPPG~VVGEK(PEG2-cypate)GEQ(GPO)5 [cypate3-(PEG)2-THP],kcat/KM,MMP-2 [5],9100 M⁻¹ s⁻¹
same,kcat,MMP-2 [5],0.099 s⁻¹
same,kcat/KM,MMP-2 [5]; Table 1,9.1 × 10^3 s^−1M^−1
same,Km,MMP-2 [5],10.9 µM
same,kcat/KM,MMP-9 [6],9100 M⁻¹ s⁻¹
same,kcat,MMP-9 [6],0.202 s⁻¹
same,kcat/KM,MMP-9 [6]; Table 1,9.1 × 10^3 s^−1M^−1
same,Km,MMP-9 [6],22.2 µM
same,"quenching efficiency, comparison with and without PEG spacer",[7],similar
same,TM,[8],45.5^b °C
